Measured values: paper PMC12257578 (Drug Development Research, 2025)
Like-named read-outs stand apart in the source and are kept apart here. One block for each compound: values may come before it.

Assays:
[1] = test system: Madin‐Darby bovine kidney (MDBK) cell line; experiment: Animal cytotoxicity, CCK-8 assay in MDBK cells; format: cell-based; details: read-out: Cytotoxicity CC50 ± SD MDBK, 72 h
Outline: (§1)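 MDBK bovine kidney cells at 10 000 cells/mL were exposed to two-fold serial dilutions of test compound for 72 h at 37°C, 5% CO2, humidified. CCK-8 reagent was then added, followed by a further 4 h incubation. Absorbance was read and CC50 derived, reported as mean ± SD of three biological replicates.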

[2] = test system: T. brucei gambiense strain IL1922; experiment: Antitrypanosomal Cell-TiterGlo assay, T.b. gambiense; format: cell-based, Trypanosoma brucei gambiense; details: read-out: Antitrypomastigote activity IC50 ± SD; Tbg IL1922, 72 h
[3] = test system: Trypanosoma brucei brucei GUTat3.1; experiment: Antitrypanosomal Cell-TiterGlo assay, T.b. brucei; format: cell-based; details: read-out: Antitrypomastigote activity IC50 ± SD
Outline: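 Blood-stage T. b. brucei GUTat3.1 at 2500 cells/mL was first screened at 0.25 and 25 µg/mL. […] Plates ran 72 h, then CellTiter-Glo was added, shaken 2 min and held 10 min at room temperature for lysis. IC50 came from bioluminescence, mean ± SD of three biological replicates.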

[4] = test system: T. congolense strain IL3000; experiment: Antitrypanosomal Cell-TiterGlo assay, T. congolense; format: cell-based, Trypanosoma congolense; details: read-out: Antitrypomastigote activity IC50 ± SD
[5] = test system: T. equiperdum strain IVM‐t1; experiment: Antitrypanosomal Cell-TiterGlo assay, T. equiperdum; format: cell-based, Trypanosoma equiperdum; details: read-out: Antitrypomastigote activity IC50 ± SD
[6] = General cytotoxicity, resazurin assay in Vero cells; format: cell-based; details: African green monkey
Outline: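 Vero cells at 60,000 cells/mL were pre-incubated 24 h, then treated with a two-fold dilution series starting from 100 μM test compound for 72 h. […] Emetine served as control.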

[7] = test system: Leishmania donovani strain 9515 promastigotes; experiment: Antipromastigote resazurin assay, L. donovani; format: cell-based; details: read-out: Antipromastigote activity IC50
Outline: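 L. donovani strain 9515 (MHOM/IN/95/9515) promastigotes were kept at 26°C in supplemented M199 with 10% FBS, pH 7.3–7.4. Log-phase cells were seeded at 1.25 × 10^6 cells/mL with seven two-fold dilutions of test compound. […] After 48 h at 26°C, 0.01% resazurin in PBS was added for 24 h in the dark. IC50 came from absorbance.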

[8] = test system: Leishmania donovani strain 9515 intramacrophage amastigotes; experiment: Intramacrophage antileishmanial assay; format: cell-based
[9] = Animal cytotoxicity, CCK-8 assay in MDBK cells; format: cell-based, bovine; details: bovine
Outline: as §1

[10] = test system: L. major strain NIH S promastigotes; experiment: Antipromastigote resazurin assay, L. major; format: cell-based; details: Leishmania major, read-out: Antipromastigote activity IC50
[11] = test system: L. major strain NIH S intramacrophage amastigotes; experiment: Intramacrophage antileishmanial assay; format: cell-based; details: Leishmania major
[12] = test system: human colorectal adenocarcinoma (CaCO2) cells; details: ref Tshiluka et al. [2023]; Tshiluka et al. [2025]; cited from earlier work
[13] = 24 h, read-out: Static anti‐amastigote activity IC50
[14] = 72 h, read-out: Cidal anti‐amastigote activity IC50

SMILES: CC[C@H]1CN2CCc3cc(OC)c(OC)cc3[C@@H]2C[C@@H]1C[C@H]1NCCc2cc(OC)c(OC)cc21 [Em, Emetine]
CC50 at 72 h [6]: 80 ± 9 nM

SMILES: C[C@@H]1[C@H](O)[C@@H](C)/C=C/C=C/C=C/C=C/C=C/C=C/C=C/[C@H](O[C@@H]2O[C@H](C)[C@@H](O)[C@H](N)[C@@H]2O)C[C@@H]2O[C@](O)(C[C@@H](O)C[C@@H](O)[C@H](O)CC[C@@H](O)C[C@@H](O)CC(=O)O[C@H]1C)C[C@H](O)[C@H]2C(=O)O [AMB, Amphotericin B]
IC50 [7]: 20 ± 9 nM | IC50 [8, 13]: 50 nM

Second part, led by results:

IC50 ([3]; Tbb GuTat3.1, 72 h): 68 nM
SMILES: N=C(N)c1ccc(N=NNc2ccc(C(=N)N)cc2)cc1 [Diminazene aceturate, diminazene aceturate]
CC50 [1]: > 355000 nM | IC50 [2]: 11 nM | IC50 ([4]; Tc IL3000, 72 h): 90 nM | IC50 ([5]; Teq IVM‐t1, 72 h): 22 ± 2 nM

IC50 ([3]; Trypanosoma brucei, 72 h): 70 ± 20 nM
SMILES: Cc1ccc(C(=O)Nc2ccc(S(=O)(=O)O)c3cc(S(=O)(=O)O)cc(S(=O)(=O)O)c23)cc1NC(=O)c1cccc(NC(=O)Nc2cccc(C(=O)Nc3cc(C(=O)Nc4ccc(S(=O)(=O)O)c5cc(S(=O)(=O)O)cc(S(=O)(=O)O)c45)ccc3C)c2)c1 [Suramin, suramin]
CC50 at 72 h [9]: > 70000 nM

IC50 [8, 13]: > 10000 nM | IC50 [8, 14]: > 10000 nM | IC50 [11, 13]: > 10000 nM | IC50 [11, 14]: > 10000 nM | IC50 ([3]; Trypanosoma brucei, 72 h): > 58000 nM
SMILES: CCC[C@H](NC(=O)CN1C(=O)SC(=Cc2ccc3c(c2)OCO3)C1=O)C(=O)OCC [Compound 8, Ethyl {2-[5-(benzo[d] [1,3]dioxol-5-ylmethylene)-2,4-dioxothiazolidin-3-yl]acetyl}norvalinate]
CC50 at 72 h [9]: 97100 ± 9300 nM | IC50 [7]: 85860 ± 390 nM | IC50 [10]: > 100000 nM | IC50 ([4]; Trypanosoma congolense, 72 h): > 58000 nM | IC50 ([5]; Trypanosoma equiperdum, 72 h): > 58000 nM | Toxicity on CaCO2 (Caco‐2) cells in words [12]: reduced cell viability
